# Source: the array DNA melting data of Ke et al. (doi:10.1101/2024.01.08.574731)
# Tests used:
# [1] = folding enthalpy; higher = less favourable; fluorescence melt of hairpins on a sequencing array, two-state fit; details: sodium 0.088 M
# Summary of the method: (§1)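 To match UV melts, fitted temperatures were raised by 9.35 °C. These fits were bootstrapped two-state models that gave melting temperature and folding enthalpy, combined by inverse variance over four replicates. The input was normalised Cy3 fluorescence of library hairpins with annealed Cy3 and quencher oligos on a sequenced MiSeq flow cell, imaged in 50 mM Na-HEPES pH 8.0, 25 mM NaCl in 2.5 °C steps up to 60 °C.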
# [2] = melting temperature; fluorescence melt of hairpins on a sequencing array, two-state fit, raised by 9.35 °C to match UV melts; details: sodium 0.088 M
# Summary of the method: as §1
sequence,measurement,setting,value
GACAACGAAAGTTACGTC ((((((....)))..))),folding enthalpy,[1],-12.5 kcal/mol
same,Tm,[2],30.6 °C
GTTAGCGAAAGCTCAAC ((((((....))).))),folding enthalpy,[1],-11.8 kcal/mol
same,Tm,[2],32.7 °C
GATCGGGCCTCCGATC ((((((....)))))),folding enthalpy,[1],-36.6 kcal/mol
same,Tm,[2],59.7 °C
GCGATCGATCGC ((((....)))),folding enthalpy,[1],-41.2 kcal/mol
same,Tm,[2],56.5 °C
GGGTATGGAAACACACCC ((((.((....)).)))),folding enthalpy,[1],-29.8 kcal/mol
same,Tm,[2],42.8 °C
GTGAACTCGAAAGAGCAC (((..(((....)))))),folding enthalpy,[1],-13.4 kcal/mol
same,Tm,[2],35.1 °C
GCTACTCCGAAAGGAAGC (((..(((....)))))),folding enthalpy,[1],-17.9 kcal/mol
same,Tm,[2],30.1 °C
GCTCGGCGAAAGCCCCGC ((..(((....)))..)),folding enthalpy,[1],-4.44 kcal/mol
same,Tm,[2],44.6 °C
GCTCCACGAAAGTGAAGC (((.(((....))).))),folding enthalpy,[1],-30.2 kcal/mol
same,Tm,[2],51.2 °C
GTCGAGCCGAAAGGCGAC (((..(((....)))))),folding enthalpy,[1],-8.79 kcal/mol
same,Tm,[2],50.3 °C
GGTGGTGGAAACATCGCC ((.(.((....)).).)),folding enthalpy,[1],-27.4 kcal/mol
same,Tm,[2],44.6 °C
GCTACCGAAAGGTAGAGC ((((((....)))..))),folding enthalpy,[1],-19.1 kcal/mol
same,Tm,[2],53.7 °C
GATTTGCGAAAGCAGATC (((.(((....))).))),folding enthalpy,[1],-32 kcal/mol
same,Tm,[2],50 °C
GATCAGTGGCCTGATC ((((((....)))))),folding enthalpy,[1],-36 kcal/mol
same,Tm,[2],50.6 °C
GACCTGGGAAACCAGATC ((.((((....)))).)),folding enthalpy,[1],-22.5 kcal/mol
same,Tm,[2],36.1 °C
GATCCAACGGTGGATC ((((((....)))))),folding enthalpy,[1],-43.3 kcal/mol
same,Tm,[2],49 °C
GGATTCGGAAACGAATCC (((((((....))))))),folding enthalpy,[1],-35.8 kcal/mol
same,Tm,[2],67.1 °C
GATACGGGAAACCGTGTC ((.((((....)))).)),folding enthalpy,[1],-30.7 kcal/mol
same,Tm,[2],49.2 °C
GAGCGGACGAAAGTCCTC (((..(((....)))))),folding enthalpy,[1],-8.32 kcal/mol
same,Tm,[2],29.9 °C
GTCATGACGAAAGTCGAC (((..(((....)))))),folding enthalpy,[1],-14.9 kcal/mol
same,Tm,[2],38.6 °C
GATCTGTTATCAGATC ((((((....)))))),folding enthalpy,[1],-39.8 kcal/mol
same,Tm,[2],50.7 °C
GCACGGGGAAACCCGTAC (.(((((....))))).),folding enthalpy,[1],-13.2 kcal/mol
same,Tm,[2],41.7 °C
GTCGAGGGAAACCTCAAC ((.((((....)))).)),folding enthalpy,[1],-18.1 kcal/mol
same,Tm,[2],36.5 °C
GGGGATGCGAAAGCACCC (((..(((....)))))),folding enthalpy,[1],-17.2 kcal/mol
same,Tm,[2],56.2 °C
GCGCGTGGAAACGTGCGC ((((..(....)..)))),folding enthalpy,[1],-40.5 kcal/mol
same,Tm,[2],64.7 °C
GGGATAGGAAACTGTCCC ((((.((....)).)))),folding enthalpy,[1],-35.9 kcal/mol
same,Tm,[2],49.4 °C
CGTCGCGGAAACGCAACG (((.(((....))).))),folding enthalpy,[1],-28.8 kcal/mol
same,Tm,[2],50.5 °C
GCTGCGCGAAAGCCCGGC ((.(.((....)).).)),folding enthalpy,[1],-17.5 kcal/mol
same,Tm,[2],44.1 °C
GAGGACGAAAGTCAGCTC ((((((....)))..))),folding enthalpy,[1],-15 kcal/mol
same,Tm,[2],42 °C
GTCTGCCGAAAGGCGAC (((.(((....)))))),folding enthalpy,[1],-18.1 kcal/mol
same,Tm,[2],54.9 °C
CGTTCGGAAACGATCACG ((((((....)))..))),folding enthalpy,[1],-13.9 kcal/mol
same,Tm,[2],30.9 °C
GAGGTGGGAAACCACTTC ((.((((....)))).)),folding enthalpy,[1],-21.4 kcal/mol
same,Tm,[2],46 °C
CGTCCGGAAACGGCAACG ((((((....)))..))),folding enthalpy,[1],-14.8 kcal/mol
same,Tm,[2],38.5 °C
GAGACCGAAAGGTAGCTC ((((((....)))..))),folding enthalpy,[1],-18.5 kcal/mol
same,Tm,[2],39.6 °C
GATCGGTAATCCGATC ((((((....)))))),folding enthalpy,[1],-40.8 kcal/mol
same,Tm,[2],57.3 °C
ACACTGAAAAGTGT (((((....))))),folding enthalpy,[1],-23.4 kcal/mol
same,Tm,[2],47.4 °C
GTAGACGGAAACGTCCAC ((.((((....)))).)),folding enthalpy,[1],-13.4 kcal/mol
same,Tm,[2],37.9 °C
GGTTTGCGAAAGCATACC (((.(((....))).))),folding enthalpy,[1],-40.6 kcal/mol
same,Tm,[2],52.9 °C
GCTTAGCGAAAGCTTGGC ((..(((....)))..)),folding enthalpy,[1],-18.3 kcal/mol
same,Tm,[2],47 °C
GATCTGCCTCCAGATC ((((((....)))))),folding enthalpy,[1],-32.6 kcal/mol
same,Tm,[2],46.3 °C
GGCGAGGGAAACCCCGCC ((((.((....)).)))),folding enthalpy,[1],-46.8 kcal/mol
same,Tm,[2],57.9 °C
GATCTTTTTCAAGATC ((((((....)))))),folding enthalpy,[1],-33.6 kcal/mol
same,Tm,[2],42.3 °C
GTTTGACGAAAGTCCAAC (((.(((....))).))),folding enthalpy,[1],-20.6 kcal/mol
same,Tm,[2],40.5 °C
GTCGGTCCGAAAGGAGAC (((..(((....)))))),folding enthalpy,[1],-15 kcal/mol
same,Tm,[2],36 °C
GATCCGTAACCGGATC ((((((....)))))),folding enthalpy,[1],-39.2 kcal/mol
same,Tm,[2],55.7 °C
GGCTTTGGAAACAGAGCC ((((.((....)).)))),folding enthalpy,[1],-35.3 kcal/mol
same,Tm,[2],50.6 °C
GCTATAGAAATATAGC ((((((....)))))),folding enthalpy,[1],-32.9 kcal/mol
same,Tm,[2],42.8 °C
GGAGCGGGAAACCGTTCC (((.(((....))).))),folding enthalpy,[1],-38.4 kcal/mol
same,Tm,[2],54.9 °C
GGATAAGGAAACTTATCC (((((((....))))))),folding enthalpy,[1],-37.6 kcal/mol
same,Tm,[2],52.8 °C
GCGAGTTATCGC ((((....)))),folding enthalpy,[1],-24 kcal/mol
same,Tm,[2],57.6 °C
GCACCGGGAAACCGACGC ((..(((....)))..)),folding enthalpy,[1],-24.1 kcal/mol
same,Tm,[2],38 °C
CGGACGGAAACGTGCCG ((((((....))).))),folding enthalpy,[1],-18.7 kcal/mol
same,Tm,[2],48.4 °C
GCCCTGCGAAAGCTGAGC ((.(.((....)).).)),folding enthalpy,[1],-13.9 kcal/mol
same,Tm,[2],47.2 °C
GACGTTGGAAACAACATC ((.((((....)))).)),folding enthalpy,[1],-16.8 kcal/mol
same,Tm,[2],32.4 °C
GACCCCGGAAACAGGGTC (((((.(....).))))),folding enthalpy,[1],-29.5 kcal/mol
same,Tm,[2],48.8 °C
GTTCCGCGAAAGCGCAAC (((.(((....))).))),folding enthalpy,[1],-13.3 kcal/mol
same,Tm,[2],38.4 °C
GCATAGCGAAAGCACTGC (((..((....))..))),folding enthalpy,[1],-13.9 kcal/mol
same,Tm,[2],39.6 °C
GACACCCGAAAGGGGTC (((.(((....)))))),folding enthalpy,[1],-18.5 kcal/mol
same,Tm,[2],54.8 °C
GGGTGGAAACACCC (((((....))))),folding enthalpy,[1],-28.2 kcal/mol
same,Tm,[2],63.5 °C
GGTGGGGGAAACTCCACC (((((.(....).))))),folding enthalpy,[1],-45.9 kcal/mol
same,Tm,[2],56.4 °C
GATCCTGGCAAGGATC ((((((....)))))),folding enthalpy,[1],-44.6 kcal/mol
same,Tm,[2],63.3 °C
CTGTGGAAACACAG (((((....))))),folding enthalpy,[1],-19.7 kcal/mol
same,Tm,[2],52.1 °C
GATCGAGTTGTCGATC ((((((....)))))),folding enthalpy,[1],-39.4 kcal/mol
same,Tm,[2],52.8 °C
GGAGCTGGAAACGGTTCC (((.(.(....).).))),folding enthalpy,[1],-17.5 kcal/mol
same,Tm,[2],37.6 °C
GCAAGTGGAAACACCTGC (((.(((....))).))),folding enthalpy,[1],-25.3 kcal/mol
same,Tm,[2],40.5 °C
GATCGTAGACACGATC ((((((....)))))),folding enthalpy,[1],-39.8 kcal/mol
same,Tm,[2],54.2 °C
GATCACCTCAGTGATC ((((((....)))))),folding enthalpy,[1],-42.3 kcal/mol
same,Tm,[2],59.6 °C
GCCACTCGAAAGAGAGGC (((.(((....))).))),folding enthalpy,[1],-39.1 kcal/mol
same,Tm,[2],60 °C
GGCAAAGGAAACTCTGCC ((((.((....)).)))),folding enthalpy,[1],-32.1 kcal/mol
same,Tm,[2],36.2 °C
